Hits are enriched below; roughly 2.8% of the tested compounds scored in any of these assays.
PAFAH1B3 inh: blocks human PAF acetylhydrolase 1B catalytic subunit 3. inhibition, % at 3.39 µM. 340,000 compounds, 0.28% hits. Q15102. recombinant PAFAH1B3, FP-rhodamine probe, fluorescence polarization;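 active means inhibition above the screen-wide average of all tested compounds plus 3 SD, cut at about 25% in these data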;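 further: 0% = enzyme with DMSO only and 100% = wells lacking PAFAH1B3 protein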
PAFAH1B2 FP inh: inhibitors of human PAFAH1B2 | P68402 | recombinant PAFAH1B2, FP-rhodamine activity probe, fluorescence polarization | inhibition, % at 3.39 µM | 340,000 compounds, 1.2% hits | AID 492953;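 active means inhibition above the mean of all tested compounds plus 3 SD, cut at about 24% in these data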;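 further: 0% = enzyme with DMSO and 100% = wells lacking PAFAH1B2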
Target sequence (P68402 whole entry, looked up): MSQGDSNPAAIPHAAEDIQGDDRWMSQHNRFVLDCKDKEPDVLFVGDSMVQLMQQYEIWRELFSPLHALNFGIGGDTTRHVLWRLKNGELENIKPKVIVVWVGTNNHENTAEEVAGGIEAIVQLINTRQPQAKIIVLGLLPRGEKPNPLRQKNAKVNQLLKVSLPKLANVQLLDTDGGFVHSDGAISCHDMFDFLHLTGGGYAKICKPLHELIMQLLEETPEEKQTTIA
ABHD4 inh: inhibitors of mouse ABHD4. AID 720543. purified mABHD4, FP-Rh probe fluorescence polarization. inhibition, % at 8.92 µM. 370,000 compounds, 0.54% hits;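 active means inhibition exceeding the mean over every tested compound plus 3 SD, cut at about 30% in these data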;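 further: 0% = plate median of compound wells and 100% = S159A mutant with DMSO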
Target sequence (Q8VD66 whole entry, looked up): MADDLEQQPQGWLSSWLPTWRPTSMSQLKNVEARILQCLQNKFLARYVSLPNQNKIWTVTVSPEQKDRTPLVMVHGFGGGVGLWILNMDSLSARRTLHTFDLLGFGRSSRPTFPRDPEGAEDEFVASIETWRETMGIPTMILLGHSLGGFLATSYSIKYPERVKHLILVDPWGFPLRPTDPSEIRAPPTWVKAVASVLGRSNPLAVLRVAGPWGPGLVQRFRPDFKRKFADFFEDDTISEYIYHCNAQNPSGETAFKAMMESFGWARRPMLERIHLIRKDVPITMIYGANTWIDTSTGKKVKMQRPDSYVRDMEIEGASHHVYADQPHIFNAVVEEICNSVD
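system = mouse ABHD4 enzyme, wild type | medium = HEPES pH 7.0, NaCl, Pluronic buffer | also added = FP-Rh probe | incubation = Enzyme–compound pre-incubation 45 min, then probe 60 min, both 25 °C | technique = fluorescence polarization, excitation 525 nm, emission 598 nm, BODIPY TMR filters | controls = S159A mutant high control, sample median low control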
PAFAH2 inh: inhibitors of human PAFAH2 | Q99487 | 340,000 compounds, 0.99% hits | AID 492956 | inhibition, % at 3.39 µM | recombinant PAFAH2, FP-rhodamine activity probe, fluorescence polarization;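 active means inhibition above the mean over all tested compounds plus 3 SD, cut at about 30% in these data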;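 further: inhibitors block probe labeling of enzyme so polarization drops; 0% = enzyme with DMSO and 100% = wells lacking PAFAH2 protein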
pPAFAH inh: inhibitors of human plasma PAF acetylhydrolase (pPAFAH); Q13093; recombinant pPAFAH, FP-rhodamine probe fluorescence polarization; inhibition, % at 3.39 µM; 330,000 compounds, 1.5% hits;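 active means inhibition above the mean inhibition across the screen plus 3 SD, cut at about 25% in these data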;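 further: inhibitors block binding of the rhodamine activity-based probe so polarization drops; 0% = enzyme with DMSO and 100% = wells lacking pPAFAH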
HTRA1 inh: HTRA1 (human) protease inhibition | Q92743 | recombinant HTRA1, FP-rhodamine activity-based probe, fluorescence polarization | inhibition, % at 5.96 µM | 340,000 compounds, 0.5% hits; in the data active means inhibition above about 36%;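 further: 0% = enzyme with DMSO and 100% = wells lacking enzyme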
ABHD4 confirm: ABHD4 (mouse) inhibition, FP confirmation; shares compounds with ABHD4 inh; purified mABHD4, FP-Rh probe fluorescence polarization; inhibition, % at 8.92 µM; 1,800 compounds, 55% hits; AID 720658;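 active means mean inhibition across replicates above the hit cutoff set in the primary screen, cut at about 30% in these data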;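 further: 0% = wild-type ABHD4 with DMSO and 100% = catalytically dead S159A mutant with DMSO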
* marks the source's active call; other numbers are inactive results.

Screening CCOC(=O)c1cccc(NC(=O)CN(C)S(=O)(=O)c2cc3ccccc3s2)c1 returned ABHD4 inh -25.
For c1ccc(OCc2nnc(SCc3nc4ccccc4[nH]3)n2-c2ccccc2)cc1 the results were ABHD4 inh 3.
Screening CC(=O)Nc1ccc(S(=O)(=O)N2c3ccc(F)cc3CCC2C)cc1 (stereo unspecified) returned PAFAH1B3 inh 0, PAFAH1B2 FP inh 9, ABHD4 inh -18, PAFAH2 inh 2, pPAFAH inh 4 and HTRA1 inh -11.
For CCOC(=O)c1c(CSc2ccsc2)n(C)c2cc(Br)c(O)c(CN(C)C)c12 the results were PAFAH1B3 inh -2, PAFAH1B2 FP inh 5, ABHD4 inh 30*, PAFAH2 inh -1, pPAFAH inh 3, HTRA1 inh -5 and ABHD4 confirm 2.
CCOc1ccc(N(CC(=O)Nc2c(C)n(C)n(-c3ccccc3)c2=O)S(=O)(=O)c2cc(OC)ccc2OC)cc1 was read as ABHD4 inh 0.
Nc1ccc2nc(-c3cccs3)[nH]c2c1 was read as PAFAH1B3 inh 7, PAFAH1B2 FP inh 5, ABHD4 inh 31*, PAFAH2 inh 5, pPAFAH inh 11, HTRA1 inh 7 and ABHD4 confirm 30*.
O=C(OCC#CCSc1nnc(-c2cccs2)o1)c1ccc(F)cc1 was read as ABHD4 inh -5.
COc1ccc(N2COC3c4cccc5cccc(c45)C32)cc1 (stereo unspecified) was read as PAFAH1B3 inh 5, PAFAH1B2 FP inh 8, ABHD4 inh 43*, PAFAH2 inh 9, pPAFAH inh 5, HTRA1 inh 8 and ABHD4 confirm -4.
`O=C(CSc1nc2ccccc2c(=O)n1CC1CCCO1)NCC1CCCO1` (stereo unspecified) gave PAFAH1B3 inh 9, PAFAH1B2 FP inh 8, ABHD4 inh -2, PAFAH2 inh 8, pPAFAH inh -4 and HTRA1 inh -3.
Screening O=C(O)c1cc(N/N=C2/CC(c3ccccc3)Oc3ccccc32)ccc1Cl (stereo unspecified) returned PAFAH1B3 inh 7, PAFAH1B2 FP inh 2, ABHD4 inh 32*, PAFAH2 inh 17, pPAFAH inh 34*, HTRA1 inh 4 and ABHD4 confirm 72*.
Screening Nc1ccc2c(O)cc(S(=O)(=O)O)cc2c1 returned PAFAH1B3 inh 60*, PAFAH1B2 FP inh 37*, ABHD4 inh 39*, PAFAH2 inh 54*, HTRA1 inh 25 and ABHD4 confirm 26.
Screening CC1(c2nnnn2Cc2ccccc2)CCSCC(=O)N1Cc1cccs1 (stereo unspecified) returned ABHD4 inh 4.
Screening Cc1cc2cc(CNC(=O)c3ccc(S(=O)(=O)N4CCCC4)cc3)ccc2n1C returned PAFAH1B3 inh 2, PAFAH1B2 FP inh 10, ABHD4 inh 39*, PAFAH2 inh 13, pPAFAH inh 4, HTRA1 inh 25 and ABHD4 confirm 11.
`CCC(=O)N(Cc1ccco1)c1nc(-c2cc(OC)ccc2OC)cs1` gave PAFAH1B3 inh -2, PAFAH1B2 FP inh 6, ABHD4 inh 49*, PAFAH2 inh 1, pPAFAH inh 6, HTRA1 inh 8 and ABHD4 confirm 58*.
For CON(C)C(=O)/C=C/c1ccc([B-](F)(F)F)cc1 the results were PAFAH1B3 inh 0, PAFAH1B2 FP inh 3, ABHD4 inh 42*, PAFAH2 inh -2, HTRA1 inh 2 and ABHD4 confirm 47*.
COc1ccc(C2=NN(c3ccc(C(=O)O)cc3)C(c3ccc(OC)c(OC)c3)C2)cc1 (stereo unspecified) was read as PAFAH1B3 inh 18, PAFAH1B2 FP inh 8, ABHD4 inh 69*, PAFAH2 inh 14, pPAFAH inh 27*, HTRA1 inh -2 and ABHD4 confirm 78*.
`O=[N+]([O-])c1c(Nc2ccccc2O)cc(Cl)c2nonc12` gave PAFAH1B3 inh 9, PAFAH1B2 FP inh 6, ABHD4 inh 33*, PAFAH2 inh 7, HTRA1 inh 29 and ABHD4 confirm 49*.
`COc1cccc([C@@H]2NC(=O)C/C=C/[C@H](C)[C@H](c3cccc(OC)c3)NC(=O)C/C=C/[C@@H]2C)c1` gave ABHD4 inh -11.
Screening COC(=O)C1=C(C)N(Cc2ccccc2C(F)(F)F)C(=NCc2ccc(OC)cc2)NC1c1cccc(F)c1 (stereo unspecified) returned ABHD4 inh 42* and ABHD4 confirm 66*.
For CC(C)(C)c1ccc(S(=O)(=O)NC(=O)C2(C)CCN2C(=O)Cc2ccc(-c3ccccc3)cc2)cc1 (stereo unspecified) the results were ABHD4 inh 45* and ABHD4 confirm 15.
For CCOC(=O)C1(Cc2ccccc2)CCN(Cc2cccc(C#N)c2)CC1 the results were ABHD4 inh 7.
CCSC(=O)N=Nc1ccc(O)cc1 was read as PAFAH1B3 inh 10, PAFAH1B2 FP inh 4, ABHD4 inh 33*, PAFAH2 inh 1, HTRA1 inh 31 and ABHD4 confirm 15.
For CCOC(=O)c1c(C)oc2ccc(OC(=O)N3CCOCC3)cc12 the results were PAFAH1B3 inh 7, PAFAH1B2 FP inh 0, ABHD4 inh 40*, PAFAH2 inh 5, pPAFAH inh 19, HTRA1 inh -2 and ABHD4 confirm 40*.
For COC(=O)[C@]12C[C@H](CC(=O)NCc3cccs3)C(=O)N(CCC3=CCCCC3)C1=C[C@H](C(C)(C)C)O[C@@H]2C the results were ABHD4 inh -6.
O=C(NNc1nc2c(F)cccc2s1)c1cc(=O)c2ccccc2o1 was read as PAFAH1B3 inh 14, PAFAH1B2 FP inh 9, ABHD4 inh 39*, PAFAH2 inh 0, pPAFAH inh 16, HTRA1 inh 22 and ABHD4 confirm 30*.
For O=C(Nc1ccccc1C(F)(F)F)OCCCN1CCC2(CCC(c3ccccc3)CC2)C1=O (stereo unspecified) the results were ABHD4 inh -8.
`COc1ccc(S[C@]2(C(=O)N(C)C)CC(=O)N(C(=O)C3CC3)[C@@H]2c2ccc(OC)cc2)cc1` gave ABHD4 inh 34* and ABHD4 confirm 32*.
Screening CCN(CC)S(=O)(=O)c1ccc(N2CCOCC2)c(NC(=O)c2c3c(nc4ccccc24)CCC3)c1 returned PAFAH1B3 inh -3, PAFAH1B2 FP inh -6, ABHD4 inh 34*, PAFAH2 inh 17, pPAFAH inh 26*, HTRA1 inh 10 and ABHD4 confirm 30*.
